Test results published in ChEMBL document CHEMBL2021795, “Novel epigallocatechin gallate (EGCG) analogs activate AMP-activated protein kinase pathway and target cancer stem cells” (2012).
Activity calls are given as the source filed them. The rule behind the calls is not given here.

Key:
[1] = tested on: MDA-MB-231; test: Induction of AMPKalpha phosphorylation at T172 residue in human MDA-MB-231 cells at 20 uM after 3 hrs by Western blotting analysis relative to control; format: cell-based
Outline: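 MDA-MB-231 cells in DMEM/F12 (1:1) with 10% FBS at 37°C, 5% CO2. Compounds were given at 20 μM, metformin at 10 mM, for 3 h. Whole-cell lysates were run on SDS–PAGE, blotted to nitrocellulose and probed for phospho-AMPKα (T172), with ECL detection. Phospho-AMPKα was normalized to β-actin.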

[2] = tested on: MDA-MB-231; test: Cytotoxicity against human MDA-MB-231 cells assessed as CD44+high/CD24-low cells at 20 uM after 48 hrs by FACS-flow cytometry (reference value: 45%); format: functional
Outline: (§1)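 MDA-MB-231 cells were cultured 5 days on low-adherent plates in sphere medium. Spheres were dissociated with accutase (37°C, 5 min), reseeded and treated with compounds for 48 h. Cells were detached with 0.02% EDTA/PBS and stained with anti-CD44-FITC and anti-CD24-PE or isotype controls for 30 min at 4°C in the dark. The CD44high/CD24low fraction was measured by flow cytometry. Mean of three experiments.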

[3] = tested on: MDA-MB-231; test: Induction of AMPKalpha-mediated up-regulation of p21 in human MDA-MB-231 cells at 5 to 40 uM after 3 hrs by Western blotting analysis relative to control; format: cell-based
Outline: (§2)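 MDA-MB-231 cells grown in DMEM/F12 (1:1) with 10% FBS, penicillin/streptomycin at 37°C, 5% CO2. Exposed to compounds over a concentration series for 3 h. Whole-cell extracts were separated by SDS–PAGE and transferred to nitrocellulose. Blots were probed with the indicated antibodies (p-AMPKα, p-Raptor, p21, β-actin) and detected by ECL. p-AMPKα was normalized to β-actin.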

[4] = tested on: MDA-MB-231; test: Induction of AMPKalpha phosphorylation at T172 residue in human MDA-MB-231 cells after 3 hrs by Western blotting analysis relative to control; format: cell-based; outline: as §2
[5] = tested on: MDA-MB-231; test: Antiproliferative activity against human MDA-MB-231 cells after 24 hrs by MTT assay; format: functional, cell-based
Outline: (§3)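 MDA-MB-231 cells were grown in 96-well plates to 70–80% confluency. Compounds or metformin were added for 24 h at 37°C, then MTT read-out. Samples were run in triplicate in three independent experiments. Data are mean ± SD, expressed as percent of untreated control (100%).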

[6] = tested on: MDA-MB-231; test: Inhibition of mammosphere formation in human MDA-MB-231 cells at 20 uM after 7 days by inverted phase-contrast microscopy; format: functional; details: MDA-MB-231, 168 h
Outline: (§4)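 Single MDA-MB-231 cells were seeded at 1,000 cells/well in ultra-low-attachment 6-well plates. Sphere medium was DMEM/F12 1:1 with B-27, N-2 and penicillin/streptomycin, topped up every 3–4 days. Cells were exposed to compounds or metformin for 7 days. Spheres were collected by centrifugation (300 g, 5 min) and counted under an inverted phase-contrast microscope. Mean of three experiments.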

[7] = tested on: MDA-MB-231; test: Inhibition of mammosphere formation in human MDA-MB-231 cells at 10 uM after 7 days by inverted phase-contrast microscopy; format: functional; details: MDA-MB-231, 168 h; outline: as §4
[8] = tested on: MDA-MB-231; test: Cytotoxicity against human MDA-MB-231 cells assessed as CD44+high/CD24-low cells at 10 uM after 48 hrs by FACS-flow cytometry (reference value: 45%); format: functional; outline: as §1
[9] = tested on: MDA-MB-231; test: Cytotoxicity against human MDA-MB-231 cells assessed as CD44+high/CD24-low cells after 48 hrs by FACS-flow cytometry (reference value: 45%); format: functional, cell-based; outline: as §1
[10] = Activation of AMPKalpha in human MDA-MB-231 cells assessed as suppression of mTOR pathway measuring decrease in p70-S6K T389 phosphorylation at 5 to 40 uM after 3 hrs by Western blotting analysis relative to control; format: cell-based
[11] = tested on: MDA-MB-231; test: Activation of AMPKalpha in human MDA-MB-231 cells assessed as increase in Raptor S792 phosphorylation after 3 hrs by Western blotting analysis relative to control; format: cell-based; outline: as §2
[12] = tested on: MDA-MB-231; test: Inhibition of mammosphere formation in human MDA-MB-231 cells at 5 mM after 7 days by inverted phase-contrast microscopy; format: functional; details: MDA-MB-231, 168 h; outline: as §4
[13] = tested on: MDA-MB-231; test: Induction of AMPKalpha phosphorylation at T172 residue in human MDA-MB-231 cells at 10 mM after 3 hrs by Western blotting analysis relative to control; format: cell-based
Outline: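 MDA-MB-231 human breast cancer cells grown in DMEM/F12 (1:1) with 10% FBS, penicillin and streptomycin at 37°C, 5% CO2. Treated for 3 h, then whole-cell extracts separated by SDS–PAGE, blotted to nitrocellulose and detected by ECL. Phospho-AMPKα (T172) band normalized to β-actin.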

[14] = tested on: MDA-MB-231; test: Inhibition of mammosphere formation in human MDA-MB-231 cells at 10 mM after 7 days by inverted phase-contrast microscopy; format: functional; details: MDA-MB-231, 168 h; outline: as §4
[15] = tested on: MDA-MB-231; test: Antiproliferative activity against human MDA-MB-231 cells at 1 to 20 mM after 24 hrs by MTT assay; format: functional, cell-based; outline: as §3

Work on `O=C(O[C@H]1Cc2ccccc2C[C@H]1OC(=O)c1cc(O)cc(O)c1)c1cc(O)cc(O)c1` yielded a fold change (FC) [1] of 5.1.

In the case of `Nc1ccc(C(=O)O[C@H]2Cc3ccccc3C[C@H]2OC(=O)c2ccc(N)cc2)cc1`, the Activity [2] is reported as 13.9%, the Activity [3] is reported as “Active” and the fold change (FC) [1] is reported as 13.7. For the same molecule, the Activity [4] was “Dose-dependent effect”, the Activity [5] was “Dose-dependent effect” and the inhibition at 20 µM [6] was 73.3%. For the same molecule, the inhibition at 10 µM [7] was 52.2%, the Activity [8] was 25.6% and the Activity [9] was “Dose-dependent effect”. The Activity [10] was “Active” and the Activity [11] was “Dose-dependent effect”.

Work on `CN(C)C(=N)NC(=N)N` [METFORMIN] yielded an inhibition at 5000 µM [12] of 41.4%, a fold change (FC) [13] of 6.3 and an inhibition at 10000 µM [14] of 67.6%. For the same molecule, the Activity [15] was “Active”.

For `CC(=O)Oc1cc(OC(C)=O)c2c(c1)O[C@H](c1cc(OC(C)=O)c(OC(C)=O)c(OC(C)=O)c1)[C@H](OC(=O)c1cc(OC(C)=O)c(OC(C)=O)c(OC(C)=O)c1)C2`, the fold change (FC) [1] was 3.9.

In the case of `O=C(O[C@H]1Cc2ccccc2C[C@H]1OC(=O)c1cc(O)c(Br)c(O)c1)c1cc(O)c(Br)c(O)c1`, the Activity [2] is reported as 18%, the Activity [3] is reported as “Active” and the fold change (FC) [1] is reported as 13.5. The Activity [4] was “Dose-dependent effect”, the Activity [5] was “Dose-dependent effect” and the inhibition at 20 µM [6] was 66.7%. The inhibition at 10 µM [7] was 45.1%, the Activity [8] was 30.5% and the Activity [9] was “Dose-dependent effect”. The Activity [10] was “Active” and the Activity [11] was “Dose-dependent effect”.

With `O=C(O[C@@H]1Cc2c(O)cc(O)cc2O[C@@H]1c1cc(O)c(O)c(O)c1)c1cc(O)c(O)c(O)c1` [EPIGALOCATECHIN GALLATE] the fold change (FC) [1] was 3.9, the Activity [5] was “Active” and the inhibition at 20 µM [6] was 51.3%. For the same molecule, the inhibition at 10 µM [7] was 20.1%.

`O=C(O[C@H]1Cc2ccccc2C[C@H]1OC(=O)c1cc(O)c(O)c(O)c1)c1cc(O)c(O)c(O)c1` showed a fold change (FC) [1] of 5.1.

`CC(=O)Nc1ccc(C(=O)O[C@H]2Cc3ccccc3C[C@H]2OC(=O)c2ccc(NC(C)=O)cc2)cc1` showed a fold change (FC) [1] of 6.
